Biological target: GABA-A receptor; anion channel
Experiment: Ability to inhibit [3H]-Ro- 15-1788 binding to Gamma-aminobutyric acid A receptor alpha in vitro in rat cortical membranes
Format: cell membranes
Procedure, shortened: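 Cortex from male Wistar rats (150–200 g) homogenized in 30 mM Tris-HCl pH 7.4, washed, incubated 30 min at 37 °C to remove endogenous GABA, stored frozen. Nonspecific binding defined with 1 μM clonazepam. Filtration on GF/C, scintillation counting; IC50 from single-concentration inhibition formula.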

SMILES | Ki [µM]
Cc1ccc2oc(-c3cc(C(=O)O)cc([N+](=O)[O-])c3)cc(=O)c2c1 | > 1.7
Cc1ccc2oc(-c3cc(O)cc(C(=O)O)c3)cc(=O)c2c1 | > 1.6
Cc1cccc2c(=O)cc(-c3ccccc3)oc12 | > 1.7
COc1ccccc1-c1cc(=O)c2cc(C)ccc2o1 | 0.82
COC(=O)c1cc(-c2cc(=O)c3cc(C)ccc3o2)cc([N+](=O)[O-])c1 | > 2.1
CCc1ccc2oc(-c3ccccc3)cc(=O)c2c1 | 0.18
Cc1ccc(O)c(-c2cc(=O)c3cc(C)ccc3o2)c1 | 0.0078
Cc1cc(C)cc(-c2cc(=O)c3cc(C)ccc3o2)c1 | > 1.5
Cc1ccc2oc(-c3cccc(C(=O)O)c3)cc(=O)c2c1 | > 1.7
COc1cc(C(=O)O)cc(-c2cc(=O)c3cc(C)ccc3o2)c1 | > 1.6
CCCCOc1cccc(-c2cc(=O)c3cc(C)ccc3o2)c1 | 0.71
CC(C)c1ccc2oc(-c3ccccc3)cc(=O)c2c1 | 0.72
COc1ccc(C)cc1-c1cc(=O)c2cc(C)ccc2o1 | > 1.5
COC(=O)c1cc(C(=O)OC)cc(-c2cc(=O)c3cc(C)ccc3o2)c1 | > 1.6
CCC(CC)COc1cccc(-c2cc(=O)c3cc(C)ccc3o2)c1 | 1
Cc1ccc2oc(-c3cc(C(=O)O)cc(C(=O)O)c3)cc(=O)c2c1 | > 1.6
Cc1ccc2oc(-c3ccc(N)cc3)cc(=O)c2c1 | 2.6
Cc1ccc2oc(-c3ccccc3)cc(=O)c2c1 [6-METHYLFLAVONE] | 0.18
CCCc1ccc2oc(-c3ccccc3)cc(=O)c2c1 | 0.48
Cc1ccc2oc(-c3cc(CO)cc(CO)c3)cc(=O)c2c1 | > 1.5

SMILES | Ki [µM]
CCC(CC)COC(=O)c1cccc(-c2cc(=O)c3cc(C)ccc3o2)c1 | 0.61
Cc1ccc2oc(-c3ccccc3O)cc(=O)c2c1 | 0.0062
COc1ccc(Br)cc1-c1cc(=O)c2cc(C)ccc2o1 | > 1.5
Cc1ccc2oc(-c3cccc(O)c3)cc(=O)c2c1 | 0.39
Cc1ccc2oc(-c3cccc(C(F)(F)F)c3)cc(=O)c2c1 | 0.0098
Cc1ccc2oc(-c3cccc(C(=O)OC(C)C)c3)cc(=O)c2c1 | 0.18
COC(=O)c1cc(O)cc(-c2cc(=O)c3cc(C)ccc3o2)c1 | > 1.6
COC(=O)c1cc(OC)cc(-c2cc(=O)c3cc(C)ccc3o2)c1 | 3
COC(=O)c1cccc(-c2cc(=O)c3cc(C)ccc3o2)c1 | 0.22
Cc1ccc2oc(-c3cccc(N)c3)cc(=O)c2c1 | 1.2
Cc1ccc2oc(-c3cccnc3)cc(=O)c2c1 | 0.13
COc1cccc(-c2cc(=O)c3cc(C)ccc3o2)c1 | 0.099
Cc1ccc2oc(-c3cc(Br)ccc3O)cc(=O)c2c1 | 0.0009
COc1cc(CO)cc(-c2cc(=O)c3cc(C)ccc3o2)c1 | > 1.6
CCOC(=O)c1cc(N)cc(-c2cc(=O)c3cc(C)ccc3o2)c1 | 3.6
Cc1ccc2oc(-c3ccc(C)c(C)c3)cc(=O)c2c1 | > 1.7
COC(=O)c1cc(CO)cc(-c2cc(=O)c3cc(C)ccc3o2)c1 | > 1.5
COC(=O)c1cc(N)cc(-c2cc(=O)c3cc(C)ccc3o2)c1 | > 1.9
Cc1ccc2oc(-c3cccc(Br)c3)cc(=O)c2c1 | 0.012
Cc1ccc2oc(-c3ccccc3N)cc(=O)c2c1 | 0.7
